# Assay results gathered from unrelated publications.
# Route: oral
SMILES,system,setting,bioavailability
CC#Cc1cncc(-c2ccc3c(c2)[C@@]2(N=C(C)C(N)=N2)[C@]2(CC[C@H](OC)CC2)C3)c1,"male beagle dog, plasma",3 µmol/kg,80%
Oc1c(-n2ccnn2)cnn1-c1cc(N2CCOCC2)ncn1,"female dog, plasma",1.5 mg/kg,71%
O=C(NCCN1CCCC1)c1cc(-c2ccc(CN3CCOCC3)cc2)nc2ccc(F)cc12,"male beagle dog, blood",3 mg/kg,46%
Cc1cc(Nc2ccc(S(F)(F)(F)(F)F)cc2)n2nc(C(C)(F)F)nc2n1,"male beagle dog, plasma",,~20%
COc1ccc2c(c1OCc1ccccc1)C[C@@H](C(=O)O)N(C(=O)C(c1ccccc1)c1ccccc1)C2,"male beagle dog, plasma",3 mg/kg,39%
C#Cc1cnc2nc(O)n(C(CC)CC)c2n1,"male beagle dog, plasma",1 mg/kg,> 90%
C=CC(=O)Nc1cc(Nc2nccc(Nc3cc(Cl)c(F)cc3C(C)(C)O)n2)c(OC)cc1N1CC[C@@H](N(C)C)C1,"beagle dog, plasma",1 mg/kg,48.8%
N#C[C@@]1(c2ccc3c(N)ncnn23)O[C@H](CO)[C@@H](O)[C@H]1O,"dog, plasma",5 mg/kg,92%
Fc1ccc(Nc2n[nH]c3cccnc23)cc1Cl,"dog, plasma",,36%
